Compound activity as filed in PubChem.
Only some compounds are listed: those with a hit (about 2.6% of all), similar ones and a draw of the others.
SIAE inh = human SIAE inhibition, primary screen; Q9HAT2; SIAE FP-Rh probe binding, fluorescence polarization; inhibition, % at 9.66 µM; hit rate 0.69% among 370,000; AID 1053197;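 active means inhibition above a cutoff: mean of compounds within the control limits plus 3 SD of those, cut at about 17% in these data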;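 further: 0% = plate median of compound wells and 100% = probe without SIAE protein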
PRMT1 FP inh = PRMT1 (human) inhibition, primary screen; recombinant PRMT1, activity-based probe fluorescence polarization; inhibition, % at 2.79 µM; hit rate 1.3% among 370,000;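 active means inhibition above about 21% made by adding two undisclosed values, limit read from the data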
ABHD4 inh = inhibits mouse alpha/beta hydrolase domain 4 | purified mABHD4, FP-Rh probe fluorescence polarization | inhibition, % at 8.92 µM | hit rate 0.54% among 370,000;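 active means inhibition exceeding the mean over every tested compound plus 3 SD, cut at about 30% in these data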;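 further: 0% = plate median of compound wells and 100% = S159A mutant with DMSO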
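Test system: mABHD4 protein | Buffer or medium: HEPES pH 7.0 buffer, 150 mM NaCl, 0.01% Pluronic F-127 | Probe or stimulus: FP-Rh fluorescent activity-based probe, added after compound pre-incubation | Timing: Pre-incubation 45 min, probe exposure 60 min, at 25 °C | Technique: Fluorescence polarization, excitation 525 nm, emission 598 nm, BODIPY TMR filters | Repeats: Single well per compound (singlicate)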
HTRA1 inh = inhibitors of human serine peptidase HTRA1; Q92743; recombinant HTRA1, FP-rhodamine activity-based probe, fluorescence polarization; inhibition, % at 5.96 µM; hit rate 0.5% among 340,000; AID 504803; in the data active means inhibition above about 36%;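 further: 0% = enzyme with DMSO and 100% = wells lacking enzyme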
Target sequence (Q92743 whole entry, looked up): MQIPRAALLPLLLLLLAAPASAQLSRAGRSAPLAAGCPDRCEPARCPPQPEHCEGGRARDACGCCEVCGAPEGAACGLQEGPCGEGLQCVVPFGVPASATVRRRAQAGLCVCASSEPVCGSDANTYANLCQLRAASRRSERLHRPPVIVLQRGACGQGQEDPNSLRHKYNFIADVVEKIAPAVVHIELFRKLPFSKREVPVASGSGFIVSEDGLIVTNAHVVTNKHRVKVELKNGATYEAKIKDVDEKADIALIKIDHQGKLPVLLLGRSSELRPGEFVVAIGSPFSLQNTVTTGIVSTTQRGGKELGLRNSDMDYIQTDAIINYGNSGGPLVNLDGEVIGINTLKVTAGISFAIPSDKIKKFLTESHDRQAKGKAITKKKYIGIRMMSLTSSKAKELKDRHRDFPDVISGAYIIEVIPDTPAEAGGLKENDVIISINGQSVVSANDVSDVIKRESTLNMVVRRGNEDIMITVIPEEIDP
TCR-CD3 inh = inhibitors of human TCR-CD3 interaction; TAMRA-labeled TCR probe fluorescence, biochemical; inhibition, % at 9.4 µM; hit rate 0.37% among 360,000; AID 651800;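 further: recombinant mutant TCR 2C K166C tagged with TAMRA read by polarization; 0% = receptor in buffer alone and 100% = receptor with positive control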
BSA probe FL = interferes with TAMRA-BSA probe, flagging TCR-CD3 hits; shares compounds with TCR-CD3 inh; TAMRA-labeled BSA probe fluorescence counterscreen; inhibition, % at 9.4 µM; hit rate 10% among 1,200; in the data active means inhibition above about 23%;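 further: 0% = buffer low control and 100% = reference high control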
TCR-CD3 inh conf = TCR-CD3 interaction inhibition, confirmation. hit rate 48% among 1,200. shares compounds with TCR-CD3 inh. inhibition, % at 9.4 µM. TAMRA-labeled TCR probe fluorescence binding assay
PRMT1 inh conf = confirmation of human PRMT1 inhibitors. AID 687036. inhibition, % at 2.79 µM. shares compounds with PRMT1 FP inh. hit rate 42% among 3,300. recombinant His-PRMT1, activity-based probe fluorescence polarization;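 active means mean inhibition across replicates above the hit cutoff derived for the earlier primary screen, cut at about 22% in these data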
ABHD4 confirm = ABHD4 (mouse) inhibition, FP confirmation. purified mABHD4, FP-Rh probe fluorescence polarization. hit rate 55% among 1,800. inhibition, % at 8.92 µM. shares compounds with ABHD4 inh;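 active means mean inhibition across replicates above the hit cutoff set in the primary screen, cut at about 30% in these data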;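 further: 0% = wild-type ABHD4 with DMSO and 100% = catalytically dead S159A mutant with DMSO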
* hit, by the source's call; / = no result given; ! = a repeat was not active. Unless noted, no stated cut-off is given here; in the data, active means inhibition above about 19%; inactive means the rest.

SMILES	SIAE inh	PRMT1 FP inh	ABHD4 inh	HTRA1 inh	TCR-CD3 inh	BSA probe FL	TCR-CD3 inh conf	ABHD4 confirm	others
CN(C1CCCCC1)C(CNS(=O)(=O)c1ccc(Cl)cc1)c1ccccc1 (stereo unspecified)	4	1	-5	-6	-3	/	/	/
O=C(NN1C(=O)/C(=C/c2ccc(O)c([N+](=O)[O-])c2)SC1=S)c1ccccc1Cl	-8	28*	49*	3	-12	/	/	37*	PRMT1 inh conf=15
NC1=NC(=Nc2cccc(S(N)(=O)=O)c2)c2ccccc21	-5	1	4	7	2	/	/	/
CCC(C)Sc1cccc(-c2nc3cc(C)ccn3c2NC2CCCCC2)c1 (stereo unspecified)	4	0	39*	-8	25*!	-5	-1	52*
COc1ccc(NC(=O)COc2cccc(-n3cnnn3)c2)cc1Cl	-15	2	5	1	-2	/	/	/
CN(C)c1ccc(O)c2c1CC1CC3[C@@H](N(C)C)C(=O)C(C(N)=O)=C(O)[C@]3(O)C(=O)C1=C2O (stereo partly specified)	25*	31*	77*	29	46*	-7	27*	44*
Nc1ccc(-c2c3ccc(=O)cc-3oc3cc(O)ccc23)cc1C(=O)O	13	71*	30*	28	38*	49*	34*	40*
CCOCCCNc1ncnc2c1[nH]c1ccccc12	1	-2	6	2	4	/	/	/
CN(c1ccccc1)S(=O)(=O)c1cccc(NC(=O)CSc2nncs2)c1	-2	1	3	-9	1	/	/	/
COc1ccc(C(C(=O)NC(C)(C)C)N(C(=O)CCC(=O)Nc2ccccn2)C2CCCCC2)cc1 (stereo unspecified)	5	-1	3	-3	9	/	/	/
COc1ccc(S(=O)(=O)n2cccc2)cc1OC	-5	0	1	3	-5	/	/	/
CCC(CC)C(=O)NCc1ccc2c(c1)cc(C)n2C	6	6	9	14	1	/	/	/
CCCn1c(SCC(=O)Nc2ccc3c(c2)OCCO3)n[nH]c1=O	9	3	-4	-4	-11	/	/	/
Cc1ccc(C(=O)NN2C(=O)C3C4C=CC(C4)[C@@H]3C2=O)cc1 (stereo partly specified)	-4	5	2	6	-7	/	/	/
Cc1c(N2C(=O)/C(=C/c3ccccc3)SC2=S)c(=O)n(-c2ccccc2)n1C	-3	9	-8	2	-4	/	/	/
CCN1C(=O)CC(N2CCC(c3nc4ccccc4[nH]3)CC2)C1=O (stereo unspecified)	3	-4	4	9	-2	/	/	/
COc1ccc(C2C(C(=O)Nc3ccccc3)=C(C)N=C3SCC(=O)N32)cc1 (stereo unspecified)	-82	9	-34	-48	16	/	/	/
O=C(CNC1C(=O)Nc2ccccc21)Sc1ccccc1 (stereo unspecified)	-4	-5	0	0	-1	/	/	/
Nc1ncnc2c1CN(Cc1ccccc1)CC2	5	1	72*	-3	77*	4	4	-7
Oc1ccc(Br)cc1C=Nc1ccc2c3c(cccc13)CC2	7	56*	55*	20	14	/	/	22	PRMT1 inh conf=9
CN(CCC#N)c1ccc(/C=C(\C#N)c2ccccn2)cc1	-6	194*	89*	0	81*	4	11	-7	PRMT1 inh conf=0
COc1cccc(/C=C2/SC(=S)N(CC(=O)NNC(=O)c3ccccc3OC)C2=O)c1	-5	3	-10	11	17	/	/	/
Nc1ccc2nc3c(=O)n(C4CCCCC4)c(=O)[nH]c3nc2c1	10	145*	43*	31	24*	28*	27*	41*	PRMT1 inh conf=132*
Nc1ccc2nc3c(=O)n(CCc4ccccc4)c(=O)[nH]c3nc2c1	15	136*	40*	/	27*	26*	21*	30*	PRMT1 inh conf=123*
COc1ccc(C(=O)OCC(=O)Nc2ncc([N+](=O)[O-])s2)cc1OC	-12	21	38*	9	21*	-19	8	25
CCN(CCCNC(=O)c1nn(C)c2c1CS(=O)(=O)c1ccccc1-2)Cc1ccccc1	6	2	-7	0	-12	/	/	/
O=C1/C(=C/c2ccco2)SC(=S)N1c1cccnc1	-2	46*	31*	21	28*	-8	23*	6	PRMT1 inh conf=20
